This is an account of results in ChEMBL document CHEMBL2385063, “Identification of 2-(2-(1-naphthoyl)-8-fluoro-3,4-dihydro-1H-pyrido[4,3-b]indol-5(2H)-yl)acetic acid (setipiprant/ACT-129968), a potent, selective, and orally bioavailable chemoattractant receptor-homologous molecule expressed on Th2 cells (CRTH2) antagonist” (J Med Chem, 2013).

As a reminder, the solubility is the concentration that dissolves in the medium under given conditions. A high value points to a readily soluble substance. For orientation: IC50 means the midpoint of a concentration-inhibition curve. A word on the logD: it is the decadic logarithm of the distribution of all forms, ionised or not, between an organic phase and buffer at a given pH.

Molecules are shown by their SMILES. In brackets after ≈: the same amount, converted by molar mass.

Data set [1] in a line: Elimination half life in human plasma at 1 mM by HR-LC-MS analysis. To be noted: read-out: beta t1/2. Type of data set: ADME, cell-free.
The nature of data set [2]: Intrinsic clearance in rat hepatocytes measured per 10^6 cells at 1 uM by LC/MS-MS analysis. The following applies: read-out: CLH. The format is ADME, cell-based, Hepatocyte.
Data set [3] is described as follows: Solubility of the compound in aqueous buffer at pH 7. The format is physicochemical. The method, boiled down: (§1)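 Compound was stirred in water, 60 mM citrate buffer pH 4 or 70 mM phosphate buffer pH 7 at 300 rpm, 25 °C, for 24 h. The mixture was filtered, and the filtrate concentration was measured by HPLC-UV at 250 nm against a calibration curve.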
In the next data set the target is Cytochrome P450 2D6 (Homo sapiens, UniProt P10635). Description: Inhibition of CYP2D6 in human liver microsomes assessed as dextromethorphan O-demethylation by LC-MS/MS analysis. The format is ADME, Microsome. In general terms: Liver microsomes are a subcellular fraction often used to study metabolism.
Cytochrome P450 2D6, sequence (P10635 whole entry): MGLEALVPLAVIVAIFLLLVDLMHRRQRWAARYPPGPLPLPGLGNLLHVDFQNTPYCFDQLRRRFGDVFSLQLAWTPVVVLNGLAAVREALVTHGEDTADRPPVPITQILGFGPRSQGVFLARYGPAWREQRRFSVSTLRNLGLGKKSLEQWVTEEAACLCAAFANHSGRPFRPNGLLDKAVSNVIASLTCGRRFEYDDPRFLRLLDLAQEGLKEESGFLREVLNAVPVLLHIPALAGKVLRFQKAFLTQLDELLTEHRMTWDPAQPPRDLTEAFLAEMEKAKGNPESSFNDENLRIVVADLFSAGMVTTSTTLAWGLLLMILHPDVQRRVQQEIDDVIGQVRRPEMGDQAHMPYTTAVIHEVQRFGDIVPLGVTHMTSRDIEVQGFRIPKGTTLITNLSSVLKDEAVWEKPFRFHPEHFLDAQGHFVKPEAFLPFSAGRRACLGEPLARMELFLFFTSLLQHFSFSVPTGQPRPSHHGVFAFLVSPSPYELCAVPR
Data set [4] in a line: Solubility of the compound in water at pH 4.3. The format is physicochemical. The method, boiled down: as §1
Data set [5] has as its target T1, Prostaglandin E2 receptor EP1 subtype (Homo sapiens, UniProt P34995).
T1 sequence (P34995 whole entry): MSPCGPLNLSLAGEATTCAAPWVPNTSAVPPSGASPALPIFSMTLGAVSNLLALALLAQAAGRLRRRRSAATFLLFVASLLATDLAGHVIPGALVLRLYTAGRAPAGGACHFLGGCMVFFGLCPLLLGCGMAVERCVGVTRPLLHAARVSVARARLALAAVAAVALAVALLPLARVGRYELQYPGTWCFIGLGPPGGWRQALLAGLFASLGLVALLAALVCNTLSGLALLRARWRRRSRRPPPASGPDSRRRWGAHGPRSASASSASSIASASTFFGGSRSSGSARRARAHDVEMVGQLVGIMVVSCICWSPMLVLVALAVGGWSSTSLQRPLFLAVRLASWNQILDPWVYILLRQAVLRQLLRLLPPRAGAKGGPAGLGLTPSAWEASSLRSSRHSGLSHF
The experiment in a line: Antagonist activity at human prostanoid EP1 receptor expressed in CHOK1 cells assessed as inhibition of PGE2-induced calcium flux after 60 mins by FLIPR assay. The format is functional, cell-based, CHO-K1.

A short description of data set [6]: Half life in simulated intestinal fluid at 2 uM by LC-MS analysis. The format is physicochemical. An outline of the steps:
(§2)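 Compounds were incubated in simulated gastric fluid for 1 h or simulated intestinal fluid for 4 h. Unchanged parent was quantified by LC-MS.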

Data set [7] can be described thus: Half life in simulated gastric fluid at 2 uM by LC-MS analysis. The format is physicochemical. An outline of the steps: as §2
For data set [8], the target named is Prostaglandin E2 receptor EP2 subtype (Homo sapiens, UniProt P43116). Description: Inhibition of beta-arrestin binding to recombinant human prostanoid EP2 receptor expressed in HEK293 cell membranes by beta-lactamase complementation assay.
Prostaglandin E2 receptor EP2 subtype, sequence (P43116 whole entry): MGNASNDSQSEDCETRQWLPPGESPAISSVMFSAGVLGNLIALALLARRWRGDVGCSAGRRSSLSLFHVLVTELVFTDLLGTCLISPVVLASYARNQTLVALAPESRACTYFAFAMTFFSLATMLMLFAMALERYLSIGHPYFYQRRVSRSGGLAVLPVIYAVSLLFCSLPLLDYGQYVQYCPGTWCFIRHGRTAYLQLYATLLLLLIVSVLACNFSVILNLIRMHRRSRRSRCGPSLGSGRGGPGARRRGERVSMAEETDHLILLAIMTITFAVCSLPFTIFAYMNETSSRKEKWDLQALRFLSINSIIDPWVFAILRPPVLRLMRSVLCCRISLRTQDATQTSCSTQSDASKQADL
For another data set, the target named is Cytochrome P450 3A4 (Homo sapiens, UniProt P08684). Description: Inhibition of CYP3A4 in human liver microsomes assessed as midazolam-1'-hydroxylation by LC-MS/MS analysis. Type of data set: ADME, Microsome.
Cytochrome P450 3A4, sequence (P08684 whole entry): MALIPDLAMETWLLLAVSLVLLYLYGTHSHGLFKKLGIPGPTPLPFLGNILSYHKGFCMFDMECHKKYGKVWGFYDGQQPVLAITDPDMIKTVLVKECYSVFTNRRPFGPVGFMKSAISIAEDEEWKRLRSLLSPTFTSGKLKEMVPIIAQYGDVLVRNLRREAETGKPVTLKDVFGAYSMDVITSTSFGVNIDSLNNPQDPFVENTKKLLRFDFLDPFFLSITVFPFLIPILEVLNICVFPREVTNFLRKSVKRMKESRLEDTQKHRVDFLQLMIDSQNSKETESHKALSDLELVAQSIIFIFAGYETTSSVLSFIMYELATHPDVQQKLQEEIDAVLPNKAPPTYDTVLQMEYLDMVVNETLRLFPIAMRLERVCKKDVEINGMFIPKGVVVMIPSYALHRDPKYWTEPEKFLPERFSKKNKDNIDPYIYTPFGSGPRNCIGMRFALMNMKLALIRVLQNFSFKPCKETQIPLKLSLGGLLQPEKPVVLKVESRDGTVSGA
The nature of data set [9]: Intrinsic clearance in rat liver microsomes measured per mg of protein at 1 uM by LC/MS-MS analysis. The format is ADME, Microsome. The following applies: read-out: CLH.
Data set [10] concerns the target T2, Prostaglandin D2 receptor 2 (Homo sapiens, UniProt Q9Y5Y4).
T2 sequence (Q9Y5Y4 whole entry): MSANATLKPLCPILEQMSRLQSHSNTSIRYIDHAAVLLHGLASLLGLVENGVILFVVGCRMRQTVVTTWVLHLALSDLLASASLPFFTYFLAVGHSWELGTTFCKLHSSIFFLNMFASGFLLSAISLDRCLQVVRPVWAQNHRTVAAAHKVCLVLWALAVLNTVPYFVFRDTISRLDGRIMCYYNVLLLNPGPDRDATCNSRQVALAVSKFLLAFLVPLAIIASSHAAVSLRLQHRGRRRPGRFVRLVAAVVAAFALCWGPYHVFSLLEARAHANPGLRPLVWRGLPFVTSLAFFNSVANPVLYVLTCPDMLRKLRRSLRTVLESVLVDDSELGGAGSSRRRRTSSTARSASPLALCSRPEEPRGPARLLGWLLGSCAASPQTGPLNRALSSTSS
Description: Displacement of [3H]PGD2 from recombinant human CRTH2 receptor expressed in HEK293 cell membranes after 90 mins by scintillation counting analysis. An outline of the steps: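 Membranes from HEK293 cells expressing hCRTH2 (80 μg protein/well) in Tris pH 7.4 buffer with NaCl, EDTA, 0.1% BSA were incubated with 2.5 nM [3H]PGD2 for 90 min at room temperature. Nonspecific binding was defined with 10 μM PGD2. Samples were filtered on PEI-soaked GF/C and read by scintillation counting.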
For orientation: In a radioligand displacement assay an active substance lowers the binding of a labelled ligand.

Data set [11] deals with T2, Prostaglandin D2 receptor 2. Description: Antagonist activity at CRTH2 receptor in human eosinophils assessed as inhibition of PGD2-induced cell shape change incubated for 1 hr prior to PGD2 induction measured after 5 mins by FACS flow cytometric analysis in presence of human plasma. The following applies: in the assay text read “incubated for 10 mins” for “incubated for 1 hr”. An outline of the steps:
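Polymorphonuclear cells isolated from healthy-donor blood on a Polymorphprep gradient (500g, 30 min), erythrocytes lysed hypotonically. Cells stained 1 h with CD49d-APC, mixed with human plasma, preincubated with antagonist, then stimulated with 15 nM PGD2 for 5 min at 37 °C. Fixed in cold 1% paraformaldehyde. Eosinophils gated by CD49d/SSC; activation read as % cells with raised forward scatter.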
A general note: A flow cytometer gives signals particle by particle.

A short description of data set [12]: n-octanol-KH2PO4-Na2HPO4 buffer partition coefficient, log D of the compound at pH 7.4 by shake flask method. Type of data set: physicochemical.
In data set [13] the target is T3, Prostaglandin E2 receptor EP3 subtype (Homo sapiens, UniProt P43115).
T3 sequence (P43115 whole entry): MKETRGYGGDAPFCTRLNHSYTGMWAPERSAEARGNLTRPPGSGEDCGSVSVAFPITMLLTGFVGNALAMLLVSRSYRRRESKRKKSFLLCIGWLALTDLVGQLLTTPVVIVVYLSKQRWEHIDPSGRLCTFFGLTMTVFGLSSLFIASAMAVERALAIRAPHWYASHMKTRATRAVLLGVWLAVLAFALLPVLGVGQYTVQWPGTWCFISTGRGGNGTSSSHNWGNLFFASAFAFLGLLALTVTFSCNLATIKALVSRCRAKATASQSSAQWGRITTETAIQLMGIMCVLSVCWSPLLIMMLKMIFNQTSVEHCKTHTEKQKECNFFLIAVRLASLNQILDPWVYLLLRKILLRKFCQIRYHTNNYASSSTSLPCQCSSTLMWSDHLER
The experiment in a line: Antagonist activity at human prostanoid EP3 receptor expressed in HEK293 cells assessed as inhibition of PGE2-induced calcium flux after 60 mins by FLIPR assay. Type of data set: functional, cell-based.

Data set [14] is described as follows: Intrinsic clearance in human liver microsomes measured per mg of protein at 1 uM by LC/MS-MS analysis. Type of data set: ADME, Microsome. The following applies: read-out: CLH.
Another data set deals with Cytochrome P450 2C9 (Homo sapiens, UniProt P11712). The experiment in a line: Inhibition of CYP2C9 in human liver microsomes assessed as diclofenac 4'-hydroxylation by LC-MS/MS analysis. The format is ADME, Microsome.
Cytochrome P450 2C9, sequence (P11712 whole entry): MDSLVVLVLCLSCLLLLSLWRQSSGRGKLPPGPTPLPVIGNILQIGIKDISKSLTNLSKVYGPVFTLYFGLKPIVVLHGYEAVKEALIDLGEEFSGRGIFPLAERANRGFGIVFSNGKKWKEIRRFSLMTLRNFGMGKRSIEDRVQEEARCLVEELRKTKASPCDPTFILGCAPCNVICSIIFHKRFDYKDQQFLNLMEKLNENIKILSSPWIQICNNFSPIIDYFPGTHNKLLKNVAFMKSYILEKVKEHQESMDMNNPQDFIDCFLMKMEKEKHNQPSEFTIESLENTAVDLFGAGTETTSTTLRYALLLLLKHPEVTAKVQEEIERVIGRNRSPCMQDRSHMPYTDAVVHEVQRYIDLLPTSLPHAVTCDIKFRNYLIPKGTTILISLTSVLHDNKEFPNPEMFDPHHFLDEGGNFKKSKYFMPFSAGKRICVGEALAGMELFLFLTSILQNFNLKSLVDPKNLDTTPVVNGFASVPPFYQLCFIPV
Data set [15] is described as follows: Elimination half life in Sprague-Dawley rat plasma at 1 mM by HR-LC-MS analysis. Type of data set: ADME, cell-free. The following applies: read-out: beta t1/2.
The nature of data set [16]: Solubility of the compound in aqueous buffer at pH 4. Type of data set: physicochemical. The method, boiled down:
as §1

The target of data set [17] is T2, Prostaglandin D2 receptor 2. Description: Antagonist activity at CRTH2 receptor in human eosinophils assessed as inhibition of PGD2-induced cell shape change incubated for 10 mins prior to PGD2 induction measured after 5 mins by FACS flow cytometric analysis in presence of human plasma.

On to `O=C(O)Cn1c2c(c3cc(F)ccc31)CN(C(=O)c1cccc3ccccc13)CC2` [SETIPIPRANT], for which the half-life in [1] and in data set [15] was > 4 h in each case. Also, the hepatocyte CLint at 1 µM in [2] is 3.1 µL/min/1e6 cells. Besides, the solubility in [3] amounted to 880 µg/mL (≈ 2190 µM); in data set [4], 50 µg/mL (≈ 124 µM); in data set [16], 90 µg/mL (≈ 224 µM). The half-maximal inhibitory concentration (IC50) was > 50 µM on Cytochrome P450 2D6; > 25 µM in data set [5]; 2.6 µM in data set [8]; > 50 µM at Cytochrome P450 3A4; 0.006 µM in data set [10]; 0.235 µM in [11]. For the same molecule, the IC50 in data set [13] is > 25 µM; at Cytochrome P450 2C9 it was > 50 µM. In addition, the results for the half-life at 2 µM in data set [6] and in [7] were > 4 h and > 1 h, respectively. The microsomal CLint at 1 µM in data set [9] and in [14] was 5 µL/min/mg in each case. The same molecule returned a logD in [12] of 0.1.

For the molecule `CCc1ccc(-c2ccc(C(=O)N3CCc4c(c5ccccc5n4CC(=O)O)C3)cc2)cc1`, the half-life in data set [1] and in data set [15] was > 4 h each time. In [2], the hepatocyte CLint at 1 µM is 5.3 µL/min/1e6 cells. For the same molecule, the solubility in data set [3] worked out at 30 µg/mL (≈ 68.4 µM); in data set [4], 2 µg/mL (≈ 4.56 µM); in [16] it was 1 µg/mL (≈ 2.28 µM). Besides, the IC50 was > 50 µM at Cytochrome P450 2D6; > 25 µM in [5]; 6.4 µM in data set [8]; > 50 µM at Cytochrome P450 3A4; 0.004 µM in [10]; 0.24 µM in data set [11]. For the same molecule, the IC50 in data set [13] was > 25 µM; on Cytochrome P450 2C9, 14 µM. Further, the half-life at 2 µM in data set [6] is > 4 h; in data set [7], > 1 h. Besides, the figures for the microsomal CLint at 1 µM in data set [9] and in data set [14] were 31 µL/min/mg and 85 µL/min/mg, respectively. This molecule also yielded a logD in data set [12] of 1.8.

`O=C(O)Cn1c2c(c3ccccc31)CN(C(=O)c1cccc3ccccc13)CC2`: the half-life in [1] and in data set [15] was > 4 h in each case. For the same molecule, the hepatocyte CLint at 1 µM in data set [2] came out at 1.5 µL/min/1e6 cells. In addition, the solubility in data set [3] turned out to be 830 µg/mL (≈ 2160 µM); in data set [16], 90 µg/mL (≈ 234 µM). The half-maximal inhibitory concentration (IC50) was > 50 µM on Cytochrome P450 2D6; 1.12 µM in [17]; > 25 µM in data set [5]; 6.6 µM in data set [8]; > 50 µM on Cytochrome P450 3A4; 0.009 µM in [10]. The 50% inhibitory concentration (IC50) was > 25 µM in data set [13] and 40 µM on Cytochrome P450 2C9. The values for the half-life at 2 µM in [6] and in [7] were > 4 h and > 1 h, respectively. The microsomal CLint at 1 µM is 36 µL/min/mg in [9] and < 4 µL/min/mg in data set [14]. In data set [12], this molecule returned a log distribution coefficient (logD) of 0.2.

On to `O=C(O)Cn1c2c(c3cc(C(F)(F)F)ccc31)CN(C(=O)c1ccccc1)CC2`, for which the half-inhibitory concentration (IC50) in data set [17] is 0.13 µM; in [5], > 25 µM; in data set [8], > 10 µM; in data set [10], 0.009 µM; in [13] it was > 25 µM.

Turning to `O=C(O)Cn1c2c(c3cc(C(F)(F)F)ccc31)CN(C(=O)c1cccc3ccccc13)CC2`, the half-maximal inhibitory concentration (IC50) in data set [17] was 0.18 µM; in data set [5] it was > 25 µM; in data set [8], > 10 µM; in data set [10] it was 0.011 µM; in [13] it was > 25 µM.

As for `O=C(O)Cn1c2c(c3ccccc31)CN(C(=O)c1ccccc1)CC2`, the half-life in [1] and in [15] was > 4 h in each case. In addition, in data set [2], the hepatocyte CLint at 1 µM stood at 0.9 µL/min/1e6 cells. Further, in data set [4], the concentration in solution (solubility) came to 64 µg/mL (≈ 191 µM). Moreover, the half-maximal inhibitory concentration (IC50) in data set [17] was 0.11 µM; in data set [5] it was > 25 µM; in data set [13], > 25 µM; at Cytochrome P450 2C9, 15 µM. Moreover, the half-life at 2 µM in data set [6] is > 4 h; in [7], > 1 h. For the same molecule, the results for the microsomal CLint at 1 µM in data set [9] and in [14] were < 4 µL/min/mg and 5 µL/min/mg, respectively. Also, the log distribution coefficient (logD) in data set [12] was -1.2.

For `O=C(O)Cn1c2c(c3cc(F)ccc31)CN(C(=O)CCc1cccc3ccccc13)CC2`, the IC50 in data set [17] was 0.21 µM; in [5], > 25 µM; in data set [8], 9.5 µM; in [10], 0.01 µM; in [13], > 25 µM.
